The text below walks through data of ChEMBL document CHEMBL2086391, “Structure based molecular design, synthesis and biological evaluation of α-pyrone analogs as anti-HSV agent” (Bioorg Med Chem Lett, 2012).

In brackets after ≈: the same amount, converted by molar mass. Activity calls are given as the source filed them. No cut-off for these calls is given here.

Data set [1] in a line: Selectivity index, ratio of CC50 for african green monkey Vero cells to EC50 for HSV-1F ATCC 733. The conditions noted are these: read-out: Ratio CC50/EC50. It is filed as toxicity, cell-based. In outline:
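SI computed as CC50/EC50. CC50 from the 2-day MTT viability assay on Vero cells; EC50 from the 3-day MTT assay of HSV-1 cytopathic effect (MOI 0.5). Both in µg/ml.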

For data set [2], the system named is Human alphaherpesvirus 1. Put plainly: Antiviral activity against HSV-1F ATCC 733 infected in african green monkey Vero cells assessed as inhibition of virus induced cytopathic effect after 3 days by MTT assay. The following applies: Human alphaherpesvirus 1, ATCC 733, Vero, 72 h. Type of data set: functional, organism-based. The essentials:
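Vero cells seeded at 1.0 × 10^5 cells/ml, held 6 h at 37 °C, 5% CO2, then infected with virus at 0.5 MOI for 1 h. Serial compound concentrations added in triplicate, with 0.1% DMSO and acyclovir controls. MTT read after 3 days at 37 °C. % inhibition taken from test, virus-control and cell-control absorbances. EC50 is 50% inhibition of virus-induced CPE; experiment repeated three times.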

The test system of data set [3] is Human immunodeficiency virus. Put plainly: Antiviral activity against HIV infected in human MT4 cells by MTT assay. It is filed as functional, organism-based.
For data set [4], the system named is Human alphaherpesvirus 1. Put plainly: Antiviral activity against HSV-1F ATCC 733 infected in african green monkey Vero cells assessed as inhibition of virus yield at 20 ug/ml after 3 days by MTT assay. The conditions noted are these: Human alphaherpesvirus 1, ATCC 733, Vero, 72 h. Type of data set: functional. Background: Tetrazolium assays rely on reduction of a dye to a coloured formazan, in cell work by metabolically active cells.

The nature of data set [5]: Cytotoxicity against african green monkey Vero cells after 2 days by MTT assay. It is filed as cell-based. The following applies: chlorocebus sabaeus. In outline:
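Vero cells plated at 1.0 × 10^5 cells/ml and exposed in triplicate to a range of compound concentrations, with 0.1% DMSO as negative control. After 2 days at 37 °C, 5% CO2, MTT added for 4 h. Formazan dissolved in 0.04 N HCl/isopropanol and read at 570 nm (reference 690 nm). % viability taken against media control; CC50 in µg/ml.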

In data set [6] the test system is Human herpesvirus 2 strain G. Put plainly: Antiviral activity against HSV-2G ATCC 734 infected in african green monkey Vero cells after 2 to 3 days by plaque reduction assay. It is filed as functional, organism-based. The following applies: Human alphaherpesvirus 2, ATCC 734, Vero. In outline: (§1)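 Vero cells infected at MOI 0.5 (HSV-1 or HSV-2), with serial compound dilutions in EMEM, held 1–2 h at room temperature. Cells then washed and overlaid with methylcellulose. Plaques stained with crystal violet after 2–3 days. Acyclovir and 0.1% DMSO served as controls. EC50 (50% plaque reduction) interpolated from dose-response curves.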
In general terms: Plaques are areas of infected cells; plaque reduction assays count them against a control.

For data set [7], the system named is Human alphaherpesvirus 1. Put plainly: Antiviral activity against HSV-1F ATCC 733 infected in african green monkey Vero cells after 2 to 3 days by plaque reduction assay. It is filed as functional, organism-based. The conditions noted are these: Human alphaherpesvirus 1, ATCC 733, Vero. The essentials: as §1
Data set [8] in a line: Selectivity index, ratio of CC50 for african green monkey Vero cells to EC50 for HSV-2G ATCC 734 by plaque reduction assay. It is filed as toxicity, cell-based. The conditions noted are these: read-out: Ratio CC50/EC50. The essentials:
(§2)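 SI derived from the Vero CC50 (MTT) divided by the plaque-reduction EC50 against the named HSV strain (MOI 0.5, methylcellulose overlay, crystal violet count after 2–3 days).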

The nature of data set [9]: Selectivity index, ratio of CC50 for african green monkey Vero cells to EC50 for HSV-1F ATCC 733 by plaque reduction assay. The conditions noted are these: read-out: Ratio CC50/EC50. Type of data set: toxicity, cell-based. In outline: as §2

Usually EC50 stands for the concentration that produces a half-maximal response. The inhibition is how much of the control response was suppressed. As a reminder, the CC50 is the concentration at which the toxic effect on the cells reaches its halfway point.

As to `O=C(Nc1ccccc1)c1c(N2CCCC2)cc(-c2ccccc2)oc1=O`, the selectivity ratio in [1] was found to be 3. Further, the EC50 in [2] amounted to 12.5 µg/mL (≈ 34.7 µM). In addition, the result in data set [3] was inactive. The inhibition at 20 µg/mL in data set [4] is 79%. The compound also showed a CC50 at 48 h in data set [5] of 37.5 µg/mL (≈ 104 µM).

With `O=C(NCCO)c1c(N2CCCCC2)cc(-c2ccccc2)oc1=O`, the selectivity ratio in data set [1] is 7.1; in data set [8], 3.6; in [9], 12.8. The EC50 in [6] is 14.5 µg/mL (≈ 42.3 µM); in [2], 7.4 µg/mL (≈ 21.6 µM); in data set [7] it was 4.1 µg/mL (≈ 12 µM). Further, the outcome in data set [3] was inactive. Further, the inhibition at 20 µg/mL in data set [4] was 89%. In addition, the half-maximal cytotoxic concentration (CC50) at 48 h in data set [5] was found to be 52.5 µg/mL (≈ 153 µM).

For `O=C(Nc1ccc(Cl)cc1)c1c(N2CCCC2)cc(-c2ccccc2)oc1=O`, the result in data set [3] was inactive.

For the compound `O=C(NCCO)c1c(N2CCCC2)cc(-c2ccc(F)cc2)oc1=O`, the outcome in [3] was inactive.

Turning to `Cc1ccc(NC(=O)c2c(N3CCCC3)cc(-c3ccccc3)oc2=O)cc1`, in data set [1], the selectivity ratio stood at 2.7. The EC50 in data set [2] was 20.9 µg/mL (≈ 55.8 µM). For the same compound, the result in [3] was inactive. In addition, the inhibition at 20 µg/mL in [4] was found to be 62%. In addition, the CC50 at 48 h in data set [5] turned out to be 56.5 µg/mL (≈ 151 µM).

Consider `O=C(NCCO)c1c(N2CCCC2)cc(-c2ccccc2)oc1=O`, for which the selectivity ratio in [1] was 3.1. Also, the concentration for a half-maximal effect (EC50) in data set [2] worked out at 9.7 µg/mL (≈ 29.5 µM). In data set [3], the result was inactive. The inhibition at 20 µg/mL in [4] is 70%. In data set [5], this compound came in with a CC50 at 48 h of 30 µg/mL (≈ 91.4 µM).

For the compound `O=C(NCCO)c1c(N2CCCCC2)cc(-c2ccc(F)cc2)oc1=O`, the result in [3] was inactive.

As for `O=C(Nc1ccc(Br)cc1)c1c(N2CCCC2)cc(-c2ccccc2)oc1=O`, the outcome in [3] was inactive.

`Nc1nc2c(ncn2COCCO)c(=O)[nH]1` [ACYCLOVIR] yielded a concentration for a half-maximal effect (EC50) in data set [6] of 1.8 µg/mL (≈ 7.99 µM). In addition, the inhibition at 20 µg/mL in [4] is 94%. This compound came in with a CC50 at 48 h in data set [5] of 130 µg/mL (≈ 577 µM).

For `O=C(Nc1ccc(F)cc1)c1c(N2CCCC2)cc(-c2ccccc2)oc1=O`, the outcome in data set [3] was inactive.
